Source: ChEMBL document CHEMBL1142700, “Nonpolar and short side chain groups at C-11beta of estradiol result in antiestrogens” (J Med Chem, 2005)

Legend:
Ishikawa [1] = assay: Inhibitory constant against stimulation of alkaline phosphatase activity in Ishikawa cells; type: functional, cell-based, Homo sapiens
[2] = target: Estrogen receptor (Rattus norvegicus) (UniProt P06211+Q62986); assay: Relative binding affinity for estrogen receptor of rat uterine cytosol; type: protein assay
Outline: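 Cytosol from uteri of Sprague-Dawley rats taken 24 h after castration, homogenized in TEGDMo buffer (pH 7.4), spun at 105 000g. Incubated on ice overnight with 1 nM [3H]E2 and competitor at 10^-12 to 10^-6 M. Dextran-coated charcoal separation, counting. RBA = EC50 E2 / EC50 analogue × 100, at least three duplicate experiments.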

[3] = target: Estrogen receptor beta (Homo sapiens) (UniProt Q92731); assay: Inhibition of [3H]E2 binding to human Estrogen receptor-beta ligand binding domain (LBD) expressed in Escherichia coli lysates
Outline: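 Human ERβ LBD (M214-Q530) in E. coli lysates; overnight room-temperature competition with [3H]E2, charcoal separation of bound from free. RBA relative to E2 from EC50 ratio × 100, at least three duplicate experiments.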

[4] = target: T1, Estrogen receptor (Homo sapiens) (UniProt P03372); assay: Inhibition of [3H]E2 binding to human Estrogen receptor-alpha ligand binding domain (LBD) expressed in Escherichia coli lysates
T1 sequence (whole entry): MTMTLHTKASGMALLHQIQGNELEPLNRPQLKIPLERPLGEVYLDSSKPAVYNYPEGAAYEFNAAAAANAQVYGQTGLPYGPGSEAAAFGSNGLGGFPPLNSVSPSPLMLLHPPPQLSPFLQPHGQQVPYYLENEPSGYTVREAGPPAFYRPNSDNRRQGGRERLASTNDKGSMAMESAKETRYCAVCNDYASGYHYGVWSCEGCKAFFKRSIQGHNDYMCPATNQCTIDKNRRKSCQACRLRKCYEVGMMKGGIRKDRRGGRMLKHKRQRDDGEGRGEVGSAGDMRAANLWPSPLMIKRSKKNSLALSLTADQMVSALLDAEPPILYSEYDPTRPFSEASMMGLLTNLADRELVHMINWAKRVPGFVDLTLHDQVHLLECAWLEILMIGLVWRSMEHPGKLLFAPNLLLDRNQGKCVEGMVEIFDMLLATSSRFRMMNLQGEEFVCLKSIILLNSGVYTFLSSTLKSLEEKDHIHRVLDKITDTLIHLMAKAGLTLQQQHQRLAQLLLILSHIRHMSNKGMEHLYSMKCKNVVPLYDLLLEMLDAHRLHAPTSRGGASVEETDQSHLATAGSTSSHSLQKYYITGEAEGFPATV
Outline: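 Human ERα LBD (M250-V595) expressed in E. coli lysates, competed against [3H]E2 overnight at room temperature. Bound separated by dextran-coated charcoal. RBA = EC50 of E2 / EC50 of analogue × 100, from at least three experiments in duplicate.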

Ishikawa [5] = assay: Inhibitory constant against stimulation of alkaline phosphatase activity in Ishikawa cells; weak mixed agonist/antagonist; type: functional, cell-based, Homo sapiens
Ishikawa [6] = assay: Inhibitory constant against stimulation of alkaline phosphatase activity in Ishikawa cells; na is not active; type: functional, cell-based, Homo sapiens
Ishikawa [7] = assay: Inhibitory constant of the compound against stimulationofalkaline phosphatase activity inIshikawa cells; weak mixed agonist/antagonist; type: functional, cell-based, Homo sapiens
Ishikawa [8] = assay: Relative stimulatory activity in Ishikawa cells with respect to E2; type: functional, Homo sapiens
Outline: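 Ishikawa alkaline phosphatase induction: phenol red-free medium, charcoal-stripped bovine serum, 3-day exposure to steroid across at least 6 log units. Read kinetically at 405 nm with 5 mM p-nitrophenyl phosphate, pH 9.8. RSA = (1/EC50 analogue) / (1/EC50 E2) × 100, fitted in at least three duplicate experiments.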

Ishikawa [9] = assay: Inhibitory constant against stimulation of alkaline phosphatase activity in Ishikawa cells; ag./ant. is mixed agonist/antagonist; type: functional, cell-based, Homo sapiens
Ishikawa [10] = assay: Inhibitory constant against stimulation of alkaline phosphatase activity in Ishikawa cells; mixed agonist/antagonist moderate activity; type: functional, cell-based, Homo sapiens
Ishikawa [11] = assay: Inhibitory constant against stimulation of alkaline phosphatase activity in Ishikawa cells; (agonist); type: functional, cell-based, Homo sapiens
Ishikawa [12] = assay: Estrogenic potency measured as stimulation of alkaline phosphatase activity relative to E2 in human endometrialadenocarcinoma cells (Ishikawa); type: functional
Outline: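 Ishikawa human endometrial adenocarcinoma cells grown in phenol red-free medium with charcoal-stripped bovine serum and steroid over at least 6 orders of magnitude for 3 days. Cells washed, freeze-thawed, then given 5 mM p-nitrophenyl phosphate at pH 9.8, with kinetic reading of p-nitrophenol at 405 nm. At least three experiments in duplicate; EC50 by curve fitting.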

Ishikawa [13] = assay: Inhibitory constant against stimulation of alkaline phosphatase activity in Ishikawa cells; not active; type: functional, cell-based, Homo sapiens

Estrogen receptor beta (Homo sapiens), sequence (Q92731 whole entry, the tested form may be a part): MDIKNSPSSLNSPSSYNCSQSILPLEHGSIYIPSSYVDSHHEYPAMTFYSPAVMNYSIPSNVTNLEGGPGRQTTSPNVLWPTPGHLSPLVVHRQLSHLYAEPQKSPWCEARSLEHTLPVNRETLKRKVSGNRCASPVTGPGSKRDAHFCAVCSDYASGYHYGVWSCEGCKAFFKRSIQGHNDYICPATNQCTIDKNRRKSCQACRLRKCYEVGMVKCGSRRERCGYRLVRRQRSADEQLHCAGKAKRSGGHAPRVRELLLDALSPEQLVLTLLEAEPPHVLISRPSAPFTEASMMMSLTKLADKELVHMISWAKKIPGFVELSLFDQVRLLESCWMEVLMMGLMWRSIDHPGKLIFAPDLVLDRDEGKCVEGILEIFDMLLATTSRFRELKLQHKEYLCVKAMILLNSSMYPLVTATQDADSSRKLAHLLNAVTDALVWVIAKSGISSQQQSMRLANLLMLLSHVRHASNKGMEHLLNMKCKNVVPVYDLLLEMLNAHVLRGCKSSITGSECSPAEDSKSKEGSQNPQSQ

Row | SMILES | RBA [2] [%] | RBA [3] [%] | RBA [4] [%] | Ki (Ishikawa [1]) [nM] | further results
1 | CNC(=O)CC[C@H]1C[C@]2(C)[C@@H](O)CC[C@H]2[C@@H]2CCc3cc(O)ccc3[C@@H]12 | 0.6 |  |  |  | Ki (Ishikawa [5]): Partial agonist
2 | CCCC(=O)CC[C@H]1C[C@]2(C)[C@@H](O)CC[C@H]2[C@@H]2CCc3cc(O)ccc3[C@@H]12 | 7.7 |  |  | 13 | 
3 | CC(C)(C)OCCC[C@H]1C[C@]2(C)[C@@H](O)CC[C@H]2[C@@H]2CCc3cc(O)ccc3[C@@H]12 | 81 | 82 | 128 | 0.09 | 
4 | CCOC(=S)C[C@H]1C[C@]2(C)[C@@H](O)CC[C@H]2C2CCc3cc(O)ccc3[C@H]21 (single isomer, unassigned) | 10 |  |  | 2.7 | 
5 | CC(C)OC(=O)C[C@H]1C[C@]2(C)[C@@H](O)CC[C@H]2C2CCc3cc(O)ccc3[C@H]21 (single isomer, unassigned) | 17 |  |  | 2.1 | 
6 | CCCCO[C@H]1C[C@]2(C)[C@@H](O)CC[C@H]2[C@@H]2CCc3cc(O)ccc3[C@H]21 | 2.1 | 21 | 7.5 |  | Ki (Ishikawa [6]): Not Active
7 | CCNC(=O)C[C@H]1C[C@]2(C)[C@@H](O)CC[C@H]2C2CCc3cc(O)ccc3[C@H]21 (single isomer, unassigned) | 0.1 |  |  |  | Ki (Ishikawa [7]): Partial agonist
8 | CCCC(=O)C[C@H]1C[C@]2(C)[C@@H](O)CC[C@H]2C2CCc3cc(O)ccc3[C@H]21 (single isomer, unassigned) | 13 |  |  | 3.1 | 
9 | CCC(=O)C[C@H]1C[C@]2(C)[C@@H](O)CC[C@H]2C2CCc3cc(O)ccc3[C@H]21 (single isomer, unassigned) | 18 |  |  |  | Stimulatory activity (Ishikawa [8]): 1.9%; Ki (Ishikawa [5]): Partial agonist
10 | C[C@]12C[C@H](CCCOCCF)[C@@H]3c4ccc(O)cc4CC[C@H]3[C@@H]1CC[C@@H]2O | 47 | 140 | 96 | 1.1 | 
11 | CC(C)OCCC[C@H]1C[C@]2(C)[C@@H](O)CC[C@H]2[C@@H]2CCc3cc(O)ccc3[C@@H]12 | 114 | 93 | 220 | 0.2 | 
12 | CC(C)(C)COC(=O)C[C@H]1C[C@]2(C)[C@@H](O)CC[C@H]2C2CCc3cc(O)ccc3[C@H]21 (single isomer, unassigned) | 10 |  |  | 5.2 | 
13 | CCNC(=O)CC[C@H]1C[C@]2(C)[C@@H](O)CC[C@H]2[C@@H]2CCc3cc(O)ccc3[C@@H]12 | 3.7 |  |  |  | Ki (Ishikawa [5]): Partial agonist
14 | C[C@]12C[C@H](COCCF)[C@@H]3c4ccc(O)cc4CC[C@H]3[C@@H]1CC[C@@H]2O | 10 | 35 | 27 |  | Ki (Ishikawa [5]): Partial agonist
15 | CCCOC(=O)C[C@H]1C[C@]2(C)[C@@H](O)CC[C@H]2C2CCc3cc(O)ccc3[C@H]21 (single isomer, unassigned) | 38 |  |  | 1 | 
16 | CCCCOC[C@H]1C[C@]2(C)[C@@H](O)CC[C@H]2[C@@H]2CCc3cc(O)ccc3[C@@H]12 | 44 | 268 | 102 | 0.1 | 
17 | CCC(=O)CC[C@H]1C[C@]2(C)[C@@H](O)CC[C@H]2[C@@H]2CCc3cc(O)ccc3[C@@H]12 | 3.7 |  |  | 16 | 

Continued, in another order:

Row | RBA [2] [%] | RBA [3] [%] | RBA [4] [%] | SMILES | Ki (Ishikawa [1]) [nM] | further results
18 | 15 | 32 | 45 | CC(C)OCC[C@H]1C[C@]2(C)[C@@H](O)CC[C@H]2C2CCc3cc(O)ccc3[C@H]21 (single isomer, unassigned) | 0.4 | 
19 | 65 | 88 | 54 | CCCOCC[C@H]1C[C@]2(C)[C@@H](O)CC[C@H]2C2CCc3cc(O)ccc3[C@H]21 (single isomer, unassigned) | 0.3 | 
20 | 16 | 34 | 112 | C[C@]12C[C@H](CCOCCF)[C@@H]3c4ccc(O)cc4CCC3[C@@H]1CC[C@@H]2O (single isomer, unassigned) | 55 | 
21 | 31 | 40 | 49 | CCOCC[C@H]1C[C@]2(C)[C@@H](O)CC[C@H]2C2CCc3cc(O)ccc3[C@H]21 (single isomer, unassigned) | 0.3 | 
22 | 48 | 75 | 87 | CCOCCC[C@H]1C[C@]2(C)[C@@H](O)CC[C@H]2[C@@H]2CCc3cc(O)ccc3[C@@H]12 | 0.3 | 
23 | 34 | 111 | 159 | COCCC[C@H]1C[C@]2(C)[C@@H](O)CC[C@H]2[C@@H]2CCc3cc(O)ccc3[C@@H]12 | 0.3 | 
24 | 28 | 73 | 70 | CCOC[C@H]1C[C@]2(C)[C@@H](O)CC[C@H]2[C@@H]2CCc3cc(O)ccc3[C@@H]12 |  | Ki (Ishikawa [9]): Partial agonist
25 | 25 | 90 | 67 | COCC[C@H]1C[C@]2(C)[C@@H](O)CC[C@H]2C2CCc3cc(O)ccc3[C@H]21 (single isomer, unassigned) |  | Ki (Ishikawa [10]): Partial agonist
26 | 43 | 125 | 146 | CCCOC[C@H]1C[C@]2(C)[C@@H](O)CC[C@H]2[C@@H]2CCc3cc(O)ccc3[C@@H]12 | 0.3 | 
27 | 20 | 240 | 114 | COC[C@H]1C[C@]2(C)C(O)CC[C@H]2[C@@H]2CCc3cc(O)ccc3[C@@H]12 (some centres undefined) |  | Ki (Ishikawa [11]): Agonist; Relative stimulatory activity (Ishikawa [12]): 125%
28 | 2.3 | 2 | 5 | CC(C)(C)OCC[C@H]1C[C@]2(C)[C@@H](O)CC[C@H]2C2CCc3cc(O)ccc3[C@H]21 (single isomer, unassigned) | 20 | 
29 | 1 |  |  | CC(=O)CC[C@H]1C[C@]2(C)[C@@H](O)CC[C@H]2[C@@H]2CCc3cc(O)ccc3[C@@H]12 |  | Ki (Ishikawa [13]): Not Active
